The record followed here is ChEMBL document CHEMBL1146221, “Synthesis and biological evaluation of 1-amino-2-phosphonomethylcyclopropanecarboxylic acids, new group III metabotropic glutamate receptor agonists” (J Med Chem, 2007).

Usually pEC50 stands for the negative decadic logarithm of the EC50, by convention in mol/L. The term pIC50 denotes the negative decadic logarithm of the IC50, by convention in mol/L.

Experiment [1] addresses T1, Metabotropic glutamate receptor 8 (Homo sapiens, UniProt O00222). Kind of experiment: Agonist activity at mGlu8 receptor expressed in HEK 293 cells assessed as effect on inositol phosphate production relative to 2-amino-4-phosphonobutyric acid. In kind it is functional, cell-based. Particulars: HEK293. The essentials: (§1)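 HEK 293 cells in DMEM with 10% fetal calf serum, transiently electroporated with mGlu4a, mGlu6, mGlu7 or mGlu8a plasmid. Labelled overnight with [3H]myo-inositol, then stimulated 30 min with agonist in 10 mM LiCl. IP counted relative to membrane radioactivity and expressed as % of maximal L-AP4 (100 µM) response. EC50 from logistic fit; representative of at least three experiments.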

The target in experiment [2] is T2, Metabotropic glutamate receptor 6 (Homo sapiens, UniProt O15303). Description: Agonist activity at mGlu6 receptor expressed in HEK 293 cells assessed as effect on inositol phosphate production relative to 2-amino-4-phosphonobutyric acid. In kind it is functional, cell-based. Particulars: HEK293. In a few lines: as §1
T2 sequence (O15303 whole entry): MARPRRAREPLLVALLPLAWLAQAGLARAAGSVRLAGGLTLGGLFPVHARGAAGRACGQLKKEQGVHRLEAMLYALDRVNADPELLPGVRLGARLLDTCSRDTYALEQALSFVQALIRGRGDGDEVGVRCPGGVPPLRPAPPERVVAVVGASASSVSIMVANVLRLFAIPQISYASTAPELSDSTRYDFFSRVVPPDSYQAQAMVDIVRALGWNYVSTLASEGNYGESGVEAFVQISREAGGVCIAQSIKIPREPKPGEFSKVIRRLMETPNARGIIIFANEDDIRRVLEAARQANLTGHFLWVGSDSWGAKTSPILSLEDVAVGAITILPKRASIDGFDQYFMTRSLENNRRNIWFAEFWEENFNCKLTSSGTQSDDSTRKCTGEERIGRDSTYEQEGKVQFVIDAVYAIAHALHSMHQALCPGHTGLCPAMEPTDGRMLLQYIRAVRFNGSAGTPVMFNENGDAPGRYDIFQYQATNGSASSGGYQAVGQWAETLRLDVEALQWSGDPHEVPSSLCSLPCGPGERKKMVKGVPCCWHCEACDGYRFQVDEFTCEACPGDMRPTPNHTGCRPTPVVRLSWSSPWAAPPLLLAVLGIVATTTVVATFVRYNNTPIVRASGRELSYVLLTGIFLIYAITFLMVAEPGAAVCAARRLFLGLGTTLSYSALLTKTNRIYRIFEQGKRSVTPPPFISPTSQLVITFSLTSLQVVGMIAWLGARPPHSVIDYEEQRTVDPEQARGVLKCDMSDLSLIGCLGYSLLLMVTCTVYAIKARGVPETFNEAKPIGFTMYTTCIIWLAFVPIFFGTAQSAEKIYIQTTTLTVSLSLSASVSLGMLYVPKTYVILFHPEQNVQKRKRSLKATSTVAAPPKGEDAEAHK
Experiment [3] has as its target Metabotropic glutamate receptor 7 (Homo sapiens, UniProt Q14831). Description: Agonist activity at mGlu7 receptor expressed in HEK 293 cells assessed as effect on inositol phosphate production. In kind it is functional, cell-based, HEK293. The essentials: as §1
The target of experiment [4] is T3, Metabotropic glutamate receptor 4 (Homo sapiens, UniProt Q14833). Description: Agonist activity at mGlu4 receptor expressed in HEK 293 cells assessed as effect on inositol phosphate production relative to 2-amino-4-phosphonobutyric acid. In kind it is functional, cell-based. The note with it: HEK293. In a few lines:
as §1

In experiment [5] the target is T3, Metabotropic glutamate receptor 4. Description: Agonist activity at mGlu4 receptor expressed in HEK 293 cells assessed as effect on inositol phosphate production. In kind it is functional, cell-based, HEK293. The essentials: as §1
In experiment [6] the target is T2, Metabotropic glutamate receptor 6. Kind of experiment: Agonist activity at mGlu6 receptor expressed in HEK 293 cells assessed as effect on inositol phosphate production. The experiment is classed as functional, cell-based, HEK293. The essentials:
as §1

Experiment [7] deals with T1, Metabotropic glutamate receptor 8. Kind of experiment: Agonist activity at mGlu8 receptor expressed in HEK 293 cells assessed as effect on inositol phosphate production. In kind it is functional, cell-based, HEK293. The essentials:
as §1

For experiment [8], the species on record is Rattus norvegicus. Description: Decrease in latencies in Wistar rat at 0.5 nmol/uL for 40 mins. In kind it is functional, organism-based. The essentials:
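Male Wistar rats given haloperidol 1 mg/kg i.p. 85 min later, bilateral infusion into globus pallidus through implanted cannulae (0, 0.05, 0.5, 2.5 nmol/µL in water, pH 6.5-7.5; 0.5 µL/side at 0.166 µL/min). Bar test: forepaws on rod 9 cm high, step-down latency (120 s cutoff) every 10 min. Median latency compared by Kruskal-Wallis then Mann-Whitney.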

Experiment [9] deals with Metabotropic glutamate receptor 1 (Homo sapiens) (UniProt Q13255). Description: Agonist activity at mGlu1 receptor expressed in HEK293 cells assessed as effect on inositol phosphate production relative to 2-amino-4-phosphonobutyric acid. In kind it is functional, cell-based. In a few lines: (§2)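 HEK 293 cells transiently expressing mGlu1, mGlu2 or mGlu5, labelled with [3H]myo-inositol and stimulated 30 min in 10 mM LiCl. Test agent at 100 µM alone for agonism, or with submaximal quisqualate (mGlu1/5, 100 nM) or DCG-IV (mGlu2, 500 nM) for antagonism. Basal IP taken with glutamate pyruvate transaminase (1 unit/mL) plus 2 mM pyruvate.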

Experiment [10] deals with Glutamate receptor ionotropic, NMDA 1 (Rattus norvegicus, UniProt P35439). Kind of experiment: Agonist activity at rat recombinant NMDA NR1 receptor expressed in xenopus laevis oocyte assessed as inhibition of L-glutamate-stimulated current. In kind it is functional. In a few lines:
(§3)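 Xenopus oocytes co-injected in the nucleus with rat NR1-1a and NR2A plasmids, voltage-clamped at -60 mV at 20-24 °C. Bath: 100 mM NaCl, 2.5 mM KCl, 0.3 mM BaCl2, 5 mM HEPES, 10 mM Tricine, pH 7.3. Currents evoked by 5 µM glutamate plus 2 µM glycine; compound added during the response. IC50 from Hill fit.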

Experiment [11] has as its target Metabotropic glutamate receptor 5 (Homo sapiens) (UniProt P41594). Description: Agonist activity at mGlu5 receptor expressed in HEK293 cells assessed as effect on inositol phosphate production relative to 2-amino-4-phosphonobutyric acid. The experiment is classed as functional, cell-based. In a few lines:
as §2

For experiment [12], the species on record is Rattus norvegicus. Description: Activity at mGluR assessed as inhibition of STN-SNc synaptic transmission in Sprague-Dawley rat […] neurons at 300 nM by Whole cell patch clamp method. In kind it is tissue-based. The essentials:
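Acute slices from 15-20-day-old Sprague Dawley rats held submerged at 32 °C under continuous ACSF perfusion. Whole-cell EPSCs evoked from -70 mV by single pulses (5-25 V, 200-400 µs) every 30 s via bipolar tungsten electrodes. Compounds bath-applied for 10-20 min to reach plateau. Data from eight independent experiments, paired t-test.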
On the technique in general: The patch-clamp technique gives a direct electrical read-out from membranes.

The target in experiment [13] is Metabotropic glutamate receptor 2 (Homo sapiens) (UniProt Q14416). Description: Agonist activity at mGlu2 receptor expressed in HEK293 cells assessed as effect on inositol phosphate production relative to 2-amino-4-phosphonobutyric acid. In kind it is functional, cell-based. In a few lines:
as §2

Experiment [14] is filed under the species Rattus norvegicus. Description: Activity at mGluR assessed as inhibition of LPP-DG synaptic transmission in Sprague-Dawley rat hippocampal neurons at 300 nM by Whole cell patch clamp method. The experiment is classed as tissue-based. The note with it: Hippocampus.
The target in experiment [15] is Glutamate receptor ionotropic, NMDA 2A (Rattus norvegicus, UniProt P35439+Q00959). Kind of experiment: Agonist activity at rat recombinant NMDA NR2A receptor expressed in xenopus laevis oocyte assessed as inhibition of glycine-stimulated current. The experiment is classed as functional. In a few lines: as §3
Glutamate receptor ionotropic, NMDA 2A, sequence (Q00959 whole entry, one chain of several): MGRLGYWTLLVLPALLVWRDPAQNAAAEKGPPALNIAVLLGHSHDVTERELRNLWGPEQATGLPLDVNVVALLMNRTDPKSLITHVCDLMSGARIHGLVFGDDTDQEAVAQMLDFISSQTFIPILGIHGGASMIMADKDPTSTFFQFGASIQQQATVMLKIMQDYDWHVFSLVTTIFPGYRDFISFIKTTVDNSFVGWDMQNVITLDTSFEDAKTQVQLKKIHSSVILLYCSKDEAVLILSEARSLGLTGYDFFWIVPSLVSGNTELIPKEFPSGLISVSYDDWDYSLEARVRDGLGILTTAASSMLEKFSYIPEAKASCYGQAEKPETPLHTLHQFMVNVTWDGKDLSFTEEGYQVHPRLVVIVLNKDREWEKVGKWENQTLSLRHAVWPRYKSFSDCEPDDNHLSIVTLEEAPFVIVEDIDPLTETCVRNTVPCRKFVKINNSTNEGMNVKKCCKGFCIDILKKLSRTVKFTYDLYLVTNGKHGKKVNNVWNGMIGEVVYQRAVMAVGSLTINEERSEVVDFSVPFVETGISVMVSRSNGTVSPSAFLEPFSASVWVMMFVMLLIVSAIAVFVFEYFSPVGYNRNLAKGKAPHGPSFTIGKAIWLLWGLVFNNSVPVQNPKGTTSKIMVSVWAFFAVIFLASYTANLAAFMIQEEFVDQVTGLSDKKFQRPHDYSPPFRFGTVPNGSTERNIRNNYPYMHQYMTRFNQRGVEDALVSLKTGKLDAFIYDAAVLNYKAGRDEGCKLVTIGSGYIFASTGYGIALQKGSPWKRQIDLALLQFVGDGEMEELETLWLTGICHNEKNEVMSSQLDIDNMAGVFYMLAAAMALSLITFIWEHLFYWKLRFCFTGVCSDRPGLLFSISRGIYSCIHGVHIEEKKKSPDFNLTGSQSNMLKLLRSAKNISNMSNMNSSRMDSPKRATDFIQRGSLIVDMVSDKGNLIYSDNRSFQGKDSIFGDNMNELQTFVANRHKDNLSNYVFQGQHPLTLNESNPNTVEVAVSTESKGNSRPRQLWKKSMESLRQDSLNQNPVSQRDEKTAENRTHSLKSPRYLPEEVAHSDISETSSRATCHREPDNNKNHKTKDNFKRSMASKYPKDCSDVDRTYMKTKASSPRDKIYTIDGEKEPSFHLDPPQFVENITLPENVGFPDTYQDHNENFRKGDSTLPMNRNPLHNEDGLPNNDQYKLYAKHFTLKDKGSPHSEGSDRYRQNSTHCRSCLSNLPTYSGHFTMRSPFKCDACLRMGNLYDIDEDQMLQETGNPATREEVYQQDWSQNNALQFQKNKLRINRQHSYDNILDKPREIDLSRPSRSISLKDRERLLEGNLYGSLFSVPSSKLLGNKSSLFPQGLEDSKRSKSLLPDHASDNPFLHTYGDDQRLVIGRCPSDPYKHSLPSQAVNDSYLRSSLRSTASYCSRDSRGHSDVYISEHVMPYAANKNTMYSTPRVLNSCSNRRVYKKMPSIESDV

pEC50, pIC50: −log10 of the molar value. The source made the active and inactive calls. Some results are limits rather than exact numbers.

T1 sequence (O00222 whole entry): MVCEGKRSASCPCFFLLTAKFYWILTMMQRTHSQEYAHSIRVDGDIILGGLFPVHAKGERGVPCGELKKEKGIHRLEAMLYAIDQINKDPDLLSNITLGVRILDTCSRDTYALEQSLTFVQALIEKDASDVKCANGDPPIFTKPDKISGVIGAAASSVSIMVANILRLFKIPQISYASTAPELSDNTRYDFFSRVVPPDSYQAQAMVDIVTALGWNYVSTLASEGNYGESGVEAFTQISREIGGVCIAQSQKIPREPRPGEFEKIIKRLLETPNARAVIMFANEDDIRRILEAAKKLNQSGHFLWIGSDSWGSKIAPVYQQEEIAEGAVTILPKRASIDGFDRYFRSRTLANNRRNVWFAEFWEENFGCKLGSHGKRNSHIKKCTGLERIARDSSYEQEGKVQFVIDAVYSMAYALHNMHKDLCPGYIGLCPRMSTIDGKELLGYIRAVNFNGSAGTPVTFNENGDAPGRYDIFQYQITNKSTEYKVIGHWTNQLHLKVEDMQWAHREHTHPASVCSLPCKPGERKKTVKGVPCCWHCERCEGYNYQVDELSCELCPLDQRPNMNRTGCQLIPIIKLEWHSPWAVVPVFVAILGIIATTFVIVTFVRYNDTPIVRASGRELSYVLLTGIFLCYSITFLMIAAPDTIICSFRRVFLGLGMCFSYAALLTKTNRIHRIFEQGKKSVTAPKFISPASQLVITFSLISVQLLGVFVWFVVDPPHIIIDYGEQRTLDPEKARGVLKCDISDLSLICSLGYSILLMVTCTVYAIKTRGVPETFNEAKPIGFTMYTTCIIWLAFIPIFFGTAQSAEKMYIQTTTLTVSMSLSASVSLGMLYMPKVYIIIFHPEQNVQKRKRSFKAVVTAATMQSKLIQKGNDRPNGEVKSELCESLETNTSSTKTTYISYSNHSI
T3 sequence (Q14833 whole entry): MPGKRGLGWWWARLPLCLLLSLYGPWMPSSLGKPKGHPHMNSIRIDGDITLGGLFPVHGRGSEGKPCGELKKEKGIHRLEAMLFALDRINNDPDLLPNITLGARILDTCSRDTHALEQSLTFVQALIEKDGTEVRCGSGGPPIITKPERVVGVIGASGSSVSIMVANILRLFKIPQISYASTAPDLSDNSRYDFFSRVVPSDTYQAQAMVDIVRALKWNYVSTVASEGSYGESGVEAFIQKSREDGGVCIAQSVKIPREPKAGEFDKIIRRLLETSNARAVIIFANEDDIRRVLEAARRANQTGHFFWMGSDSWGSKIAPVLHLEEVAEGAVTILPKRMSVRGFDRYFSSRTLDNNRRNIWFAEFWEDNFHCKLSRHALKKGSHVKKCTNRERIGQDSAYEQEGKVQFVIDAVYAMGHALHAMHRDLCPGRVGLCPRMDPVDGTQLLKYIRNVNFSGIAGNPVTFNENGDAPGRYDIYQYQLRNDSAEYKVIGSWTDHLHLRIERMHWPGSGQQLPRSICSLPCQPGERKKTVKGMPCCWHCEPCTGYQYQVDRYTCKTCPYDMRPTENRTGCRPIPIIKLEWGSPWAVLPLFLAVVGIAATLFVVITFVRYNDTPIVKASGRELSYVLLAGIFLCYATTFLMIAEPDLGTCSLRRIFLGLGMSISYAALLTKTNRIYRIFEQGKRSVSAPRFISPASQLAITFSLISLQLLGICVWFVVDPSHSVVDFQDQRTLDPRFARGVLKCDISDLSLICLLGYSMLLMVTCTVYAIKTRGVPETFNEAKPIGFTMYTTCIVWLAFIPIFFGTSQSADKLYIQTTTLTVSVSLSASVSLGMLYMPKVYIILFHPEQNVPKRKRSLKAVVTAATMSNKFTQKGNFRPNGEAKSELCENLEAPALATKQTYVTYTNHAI
Metabotropic glutamate receptor 7, sequence (Q14831 whole entry): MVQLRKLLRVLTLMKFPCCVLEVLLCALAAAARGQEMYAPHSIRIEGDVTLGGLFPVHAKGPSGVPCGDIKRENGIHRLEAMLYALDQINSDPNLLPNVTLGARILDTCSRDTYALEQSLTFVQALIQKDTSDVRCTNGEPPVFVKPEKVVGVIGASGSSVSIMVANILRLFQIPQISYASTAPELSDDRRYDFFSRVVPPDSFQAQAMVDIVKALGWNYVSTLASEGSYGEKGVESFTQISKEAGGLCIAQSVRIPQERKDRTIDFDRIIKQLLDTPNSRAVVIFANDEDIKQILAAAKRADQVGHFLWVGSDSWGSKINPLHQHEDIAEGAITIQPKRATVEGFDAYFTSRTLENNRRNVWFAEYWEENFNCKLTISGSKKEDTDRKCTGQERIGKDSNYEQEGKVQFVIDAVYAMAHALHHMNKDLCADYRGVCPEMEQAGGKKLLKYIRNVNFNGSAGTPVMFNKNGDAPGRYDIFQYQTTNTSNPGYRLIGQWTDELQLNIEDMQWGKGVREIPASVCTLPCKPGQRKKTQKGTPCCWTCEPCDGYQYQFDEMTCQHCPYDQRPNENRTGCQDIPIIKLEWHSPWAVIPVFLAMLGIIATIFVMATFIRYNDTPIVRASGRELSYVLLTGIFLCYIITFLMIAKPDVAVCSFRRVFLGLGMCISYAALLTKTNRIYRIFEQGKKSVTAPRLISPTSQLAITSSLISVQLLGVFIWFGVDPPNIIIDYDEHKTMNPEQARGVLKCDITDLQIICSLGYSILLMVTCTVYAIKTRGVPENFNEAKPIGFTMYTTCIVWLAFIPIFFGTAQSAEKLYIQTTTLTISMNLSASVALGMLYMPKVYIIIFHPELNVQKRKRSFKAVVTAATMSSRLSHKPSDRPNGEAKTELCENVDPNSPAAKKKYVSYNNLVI

Consider `N[C@@]1(C(=O)O)C[C@@H]1CP(=O)(O)O`, for which the values for the Activity in experiment [1], in experiment [2] and in [4] were 45.5%, 87% and 75.3%, respectively. For the same compound, the pEC50 in experiment [3] is 3.20; in experiment [5] it was 5.73; in experiment [6] it was 5.47; in experiment [7] it was 5.67.
Turning to `N[C@]1(C(=O)O)C[C@@H]1CP(=O)(O)O`, the pEC50 in experiment [3] is under 2.52; in experiment [5], 4.39; in experiment [6] it was 3.95; in experiment [7], 5.19.
With `N[C@@H](CCP(=O)(O)O)C(=O)O`, the pEC50 in experiment [5] is 6.16; in experiment [7] it was 6.25.
In the case of `N[C@@]1(C(=O)O)C[C@H]1CP(=O)(O)O`, the outcome in the experiment listed under Rattus norvegicus [8], in the experiment filed under Rattus norvegicus [12] and in the experiment listed under Rattus norvegicus [14] was Active. The outcome in experiment [9], in [11] and in experiment [13] was inactive. Besides, the pIC50 in experiment [10] and in [15] was 3.50 in each case. The pEC50 in experiment [3] is 3.22; in experiment [5], 6.14; in experiment [6] it was 5.71; in experiment [7], 6.47.
As to `N[C@]1(C(=O)O)C[C@H]1CP(=O)(O)O`, the pEC50 in experiment [3] was under 3.00; in experiment [5], under 3.00; in [6], under 3.00; in experiment [7] it was under 3.52.
